Measured values: ChEMBL document CHEMBL1122284, “Aromatic retinoic acid analogues. 2. Synthesis and pharmacological activity” (1983)

What was measured:
Cricetinae gen. sp. [1] = test: Total cultures(11) versus active (5) at 10e-8 M conc. in hamster tracheal organ culture assay (TOC); format: functional, Trachea
In short: (§1)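 Tracheas from Syrian golden hamsters kept on a vitamin A deficient diet from birth to 30–32 days old. Cultured serum-free (CMRL 1066 with insulin, hydrocortisone, glutamine, antibiotics), one explant per dish, 50% O2/45% N2/5% CO2, 36 °C, rocked. 3 days without retinoid, then 7 days with retinoid, medium renewed three times. Histology on day 10. Active means keratin/keratohyaline granules absent. Usually duplicate, 6–7 tracheas per concentration.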

Cricetinae gen. sp. [2] = test: Total cultures(13) versus active (5) at 10e-9 M conc. in hamster tracheal organ culture assay (TOC); format: functional, Trachea; in short: as §1
Cricetinae gen. sp. [3] = test: Total cultures (13) versus active (4) at 10e-10 M conc. in hamster tracheal organ culture assay (TOC); format: functional, Trachea; in short: as §1
Cricetinae gen. sp. [4] = test: ED50 of retinoid required to effect reversal of keratinization; format: functional; in short: as §1
Cricetinae gen. sp. [5] = test: Relative potency with respect to retinoic acid in hamster tracheal organ culture assay (TOC); format: functional, Cricetulus griseus, Trachea
[6] = biological target: T1, Ornithine decarboxylase (Mus musculus) (UniProt P00860); test: Percent inhibition of the induction of ornithine decarboxylase at 1.7 nmol in mouse dorsal epidermis (ODC assay); format: functional
T1 sequence (whole entry): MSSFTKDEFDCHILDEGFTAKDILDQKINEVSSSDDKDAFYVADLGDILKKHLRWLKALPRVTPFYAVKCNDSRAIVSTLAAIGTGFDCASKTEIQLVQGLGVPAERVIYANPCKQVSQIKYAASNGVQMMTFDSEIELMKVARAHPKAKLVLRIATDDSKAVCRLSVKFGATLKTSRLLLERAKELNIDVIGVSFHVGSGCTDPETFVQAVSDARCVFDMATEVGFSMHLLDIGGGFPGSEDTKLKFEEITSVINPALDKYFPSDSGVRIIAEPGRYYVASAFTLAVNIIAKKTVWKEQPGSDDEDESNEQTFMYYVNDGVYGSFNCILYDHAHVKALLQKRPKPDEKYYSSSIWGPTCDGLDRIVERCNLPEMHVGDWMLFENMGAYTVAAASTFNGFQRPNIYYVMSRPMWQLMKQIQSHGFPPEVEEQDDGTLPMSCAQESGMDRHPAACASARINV

[7] = biological target: T1, Ornithine decarboxylase (Mus musculus); test: Percent inhibition of the induction of ornithine decarboxylase at 17 nmol dose in mouse dorsal epidermis (ODC assay); format: functional
Cricetinae gen. sp. [8] = test: Total cultures (14) versus active (4) at 10e-10 M conc. in hamster tracheal organ culture assay (TOC); format: functional, Trachea; in short: as §1
Cricetinae gen. sp. [9] = test: Total cultures (14) versus active (8) at 10e-9 M conc. in hamster tracheal organ culture assay (TOC); format: functional, Trachea; in short: as §1
Cricetinae gen. sp. [10] = test: Total cultures(7) versus active (7) at 10e-8 M conc. in hamster tracheal organ culture assay (TOC); format: functional, Trachea; in short: as §1
[11] = biological target: T1, Ornithine decarboxylase (Mus musculus); test: Percent inhibition of the induction of ornithine decarboxylase in mouse dorsal epidermis (ODC assay); format: functional
Cricetinae gen. sp. [12] = test: Total cultures(11) versus active(13) at 10e-9 M conc. in hamster tracheal organ culture assay (TOC); format: functional, Trachea; in short: as §1
Cricetinae gen. sp. [13] = test: Total cultures (1)versus active(6) at 10e-11 M conc. in hamster tracheal organ culture assay (TOC); format: functional, Trachea; in short: as §1
Cricetinae gen. sp. [14] = test: Total cultures(6) versus active(6) at 10e-8 M conc. in hamster tracheal organ culture assay (TOC); format: functional, Trachea; in short: as §1
Cricetinae gen. sp. [15] = test: Total cultures(9) versus active(14) at 10e-10 M conc. in hamster tracheal organ culture assay (TOC); format: functional, Trachea; in short: as §1
Cricetinae gen. sp. [16] = test: Total cultures(6) versus active (1) at 10e-11 M conc. in hamster tracheal organ culture assay (TOC); format: functional, Trachea; in short: as §1
Cricetinae gen. sp. [17] = test: Total cultures(6) versus active (3) at 10e-10 M conc. in hamster tracheal organ culture assay (TOC); format: functional, Trachea; in short: as §1
Cricetinae gen. sp. [18] = test: Total cultures(6) versus active (5) at 10e-9 M conc. in hamster tracheal organ culture assay (TOC); format: functional, Trachea; in short: as §1
Cricetinae gen. sp. [19] = test: Total cultures(13) versus active (11) at 10e-8 M conc. in hamster tracheal organ culture assay (TOC); format: functional, Trachea; in short: as §1
Cricetinae gen. sp. [20] = test: Total cultures(14) versus active (5) at 10e-10 M conc. in hamster tracheal organ culture assay (TOC); format: functional, Trachea; in short: as §1
Cricetinae gen. sp. [21] = test: Total cultures(14) versus active (6) at 10e-9 M conc. in hamster tracheal organ culture assay (TOC); format: functional, Trachea; in short: as §1
Cricetinae gen. sp. [22] = test: Total cultures(12) versus active(13) at 10e-9 M conc. in hamster tracheal organ culture assay (TOC); format: functional, Trachea; in short: as §1
Cricetinae gen. sp. [23] = test: Total cultures(13) versus active(13) at 10e-8 M conc. in hamster tracheal organ culture assay (TOC); format: functional, Trachea; in short: as §1
Cricetinae gen. sp. [24] = test: Total cultures(5) versus active(13) at 10e-10 M conc. in hamster tracheal organ culture assay (TOC); format: functional, Trachea; in short: as §1
Cricetinae gen. sp. [25] = test: Total cultures(13) versus active (13) at 10e-8 M conc. in hamster tracheal organ culture assay (TOC); format: functional, Trachea; in short: as §1
Cricetinae gen. sp. [26] = test: Total cultures(14) versus active (10) at 10e-9 M conc. in hamster tracheal organ culture assay (TOC); format: functional, Trachea; in short: as §1
Cricetinae gen. sp. [27] = test: Total cultures(14) versus active (6) at 10e-10 M conc. in hamster tracheal organ culture assay (TOC); format: functional, Trachea; in short: as §1

Row | SMILES | inhibition of control [6] | inhibition of control [7] | ED50 (Cricetinae gen. sp. [4]) | Relative activity (Cricetinae gen. sp. [5]) | further results
1 | CC1=C(/C=C/C(C)=C/c2ccc(C(=O)O)o2)C(C)(C)CCC1 | 7% | 5% | 0.02 nM | <<0.1 | Active/total cultures (Cricetinae gen. sp. [1]): 45%; Active/total cultures (Cricetinae gen. sp. [2]): 38%; Active/total cultures (Cricetinae gen. sp. [3]): 31%
2 | CCOC(=O)c1ccc(/C=C(C)/C=C/C2=C(C)CCCC2(C)C)c(F)c1 | 8% | 46% | 0.006 nM | 5 | Active/total cultures (Cricetinae gen. sp. [12]): 85%; Active/total cultures (Cricetinae gen. sp. [13]): 17%; Active/total cultures (Cricetinae gen. sp. [14]): 100%; Active/total cultures (Cricetinae gen. sp. [15]): 64%
3 | COc1cc(C(=O)O)ccc1/C=C(C)/C=C/C1=C(C)CCCC1(C)C | 9% | 37% | 0.01 nM | 3 | Active/total cultures (Cricetinae gen. sp. [16]): 17%; Active/total cultures (Cricetinae gen. sp. [17]): 50%; Active/total cultures (Cricetinae gen. sp. [18]): 83%
4 | CCOC(=O)c1ccc(/C=C(C)/C=C/C2=C(C)CCCC2(C)C)s1 | 67% | 77% | 0.02 nM | 3 | Active/total cultures (Cricetinae gen. sp. [25]): 100%; Active/total cultures (Cricetinae gen. sp. [26]): 71%; Active/total cultures (Cricetinae gen. sp. [27]): 43%

More lines, main results first:

Row | inhibition of control [6] | inhibition of control [7] | SMILES | ED50 (Cricetinae gen. sp. [4]) | Relative activity (Cricetinae gen. sp. [5]) | further results
5 | 29% | 60% | CCOC(=O)c1ccc(/C=C(C)/C=C/C2=C(C)CCCC2(C)C)cn1 | 0.008 nM | 0.4 | Active/total cultures (Cricetinae gen. sp. [8]): 29%; Active/total cultures (Cricetinae gen. sp. [9]): 57%; Active/total cultures (Cricetinae gen. sp. [10]): 100%
6 | 33% | 43% | CC1=C(/C=C/C(C)=C\c2ccc(C(=O)O)cc2)C(C)(C)CCC1 | 0.01 nM | <0.1 | inhibition of control [11]: 64%
7 | 35% | 76% | CCOC(=O)c1ccc(/C=C(C)\C=C\C2=C(C)CCCC2(C)C)s1 | 0.02 nM | 0.3 | Active/total cultures (Cricetinae gen. sp. [19]): 85%; Active/total cultures (Cricetinae gen. sp. [20]): 36%; Active/total cultures (Cricetinae gen. sp. [21]): 43%
8 | 70% | 80% | CC1=C(/C=C/C(C)=C(\F)c2ccc(C(=O)O)cc2)C(C)(C)CCC1 | 0.02 nM | 3 | Active/total cultures (Cricetinae gen. sp. [22]): 92%; Active/total cultures (Cricetinae gen. sp. [23]): 100%; Active/total cultures (Cricetinae gen. sp. [24]): 38%
